Source: ChEMBL document CHEMBL1817627, “Synergy-directed fractionation of botanical medicines: a case study with goldenseal (Hydrastis canadensis)” (2011)
Activity calls are given as the source filed them. The calls are words filed in the database; no cut-off is given here.

Experiments:
[1] = target: T1, Quinolone resistance protein NorA (Staphylococcus aureus) (UniProt P0A0J7); assay: Inhibition of wild type Staphylococcus aureus NCTC8325-4 NorA assessed as time taken to inhibit ethidium bromide efflux by measuring fluorescence at 100 uM relative to control
T1 sequence (whole entry): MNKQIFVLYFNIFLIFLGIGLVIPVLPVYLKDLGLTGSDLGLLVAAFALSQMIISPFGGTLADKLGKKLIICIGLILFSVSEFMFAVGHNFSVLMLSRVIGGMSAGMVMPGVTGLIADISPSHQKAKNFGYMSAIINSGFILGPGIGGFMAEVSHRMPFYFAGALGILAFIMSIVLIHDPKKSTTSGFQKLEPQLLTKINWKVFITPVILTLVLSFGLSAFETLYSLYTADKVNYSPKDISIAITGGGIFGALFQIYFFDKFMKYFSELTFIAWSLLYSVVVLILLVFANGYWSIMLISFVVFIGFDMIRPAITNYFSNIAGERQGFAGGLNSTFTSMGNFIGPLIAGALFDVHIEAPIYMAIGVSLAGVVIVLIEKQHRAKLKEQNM
In short: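 Cells grown in Mueller-Hinton broth to OD600 0.74, then loaded with ethidium bromide (25 μM) plus CCCP (100 μM) for 20 min at 20 °C with shaking. Diluted to OD600 0.40, pelleted and held on ice. Resuspended in fresh broth with 10% DMSO final and treatment at 100 μM final; CCCP is the control. Fluorescence (ex 530, em 600 nm) read every second for 300 s. Two-factor ANOVA versus vehicle at t = 300 s.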

Staphylococcus aureus [2] = assay: Inhibition of Staphylococcus aureus K1758 NorA mutant assessed as inhibition of ethidium bromide efflux by measuring increase in fluorescence at 100 uM after 300 secs
Staphylococcus aureus [3] = assay: Antimicrobial activity against NorA efflux pump overexpressing Staphylococcus aureus K2378; type: functional
In short: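 S. aureus K2378 (norA overexpressing); single colony grown to log phase in Mueller-Hinton broth, adjusted by OD600 to 1.0×10^5 CFU/mL final; broth microdilution per CLSI in broth with 2% DMSO; triplicate wells plus bacteria-free background wells; OD600 read after 20 hrs at 37 °C; MIC = concentration with no significant difference (ANOVA) from vehicle control.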

Staphylococcus aureus [4] = assay: Antimicrobial activity against wild-type Staphylococcus aureus NCTC8325-4; type: functional
In short: (§1)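 Broth microdilution MIC per CLSI guidelines. Single-colony S. aureus inoculum grown to log phase in Mueller-Hinton broth, adjusted by OD600 to 1.0×10^5 CFU/mL final. Medium contains 2% DMSO (vehicle, negative control); reserpine is the positive control. Triplicate wells, with bacteria-free wells for background subtraction. OD600 read after 20 hrs at 37 °C.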

Staphylococcus aureus [5] = assay: Antimicrobial activity against Staphylococcus aureus; type: functional; in short: as §1

SMILES	TIME [1] [h]	inhibition (Staphylococcus aureus [2])	MIC (Staphylococcus aureus [3]) [µg/mL]	MIC (Staphylococcus aureus [4]) [µg/mL]	MIC (Staphylococcus aureus [5]) [µg/mL]
COc1cc(O)c2c(=O)cc(-c3ccc(O)cc3)oc2c1C	0.0833	inactive			
COc1cc2oc(-c3ccc(O)cc3)cc(=O)c2c(O)c1C [8-DEMETHYLSIDEROXYLIN]	0.0833	inactive	> 300		
COc1ccc2cc3[n+](cc2c1OC)CCc1cc2c(cc1-3)OCO2 [BERBERINE]			300	150	150
N#CC(C#N)=NNc1cccc(Cl)c1	0.0833	inactive			
COc1c(C)c(O)c2c(=O)cc(-c3ccc(O)cc3)oc2c1C	0.0833	inactive			
